From ChEMBL document CHEMBL2424628, “Discovery of potent and selective nonsteroidal indazolyl amide glucocorticoid receptor agonists” (Bioorg Med Chem Lett, 2013)

Assays:
Homo sapiens = species: Homo sapiens; assay: Selectivity ratio of Ki for androgen receptor (unknown origin) to Ki for glucocorticoid receptor (unknown origin)
Progesterone receptor = target: T1, Progesterone receptor (Homo sapiens, UniProt P06401); assay: Binding affinity to progesterone receptor (unknown origin) by fluorescence polarization assay
T1 sequence (P06401 whole entry): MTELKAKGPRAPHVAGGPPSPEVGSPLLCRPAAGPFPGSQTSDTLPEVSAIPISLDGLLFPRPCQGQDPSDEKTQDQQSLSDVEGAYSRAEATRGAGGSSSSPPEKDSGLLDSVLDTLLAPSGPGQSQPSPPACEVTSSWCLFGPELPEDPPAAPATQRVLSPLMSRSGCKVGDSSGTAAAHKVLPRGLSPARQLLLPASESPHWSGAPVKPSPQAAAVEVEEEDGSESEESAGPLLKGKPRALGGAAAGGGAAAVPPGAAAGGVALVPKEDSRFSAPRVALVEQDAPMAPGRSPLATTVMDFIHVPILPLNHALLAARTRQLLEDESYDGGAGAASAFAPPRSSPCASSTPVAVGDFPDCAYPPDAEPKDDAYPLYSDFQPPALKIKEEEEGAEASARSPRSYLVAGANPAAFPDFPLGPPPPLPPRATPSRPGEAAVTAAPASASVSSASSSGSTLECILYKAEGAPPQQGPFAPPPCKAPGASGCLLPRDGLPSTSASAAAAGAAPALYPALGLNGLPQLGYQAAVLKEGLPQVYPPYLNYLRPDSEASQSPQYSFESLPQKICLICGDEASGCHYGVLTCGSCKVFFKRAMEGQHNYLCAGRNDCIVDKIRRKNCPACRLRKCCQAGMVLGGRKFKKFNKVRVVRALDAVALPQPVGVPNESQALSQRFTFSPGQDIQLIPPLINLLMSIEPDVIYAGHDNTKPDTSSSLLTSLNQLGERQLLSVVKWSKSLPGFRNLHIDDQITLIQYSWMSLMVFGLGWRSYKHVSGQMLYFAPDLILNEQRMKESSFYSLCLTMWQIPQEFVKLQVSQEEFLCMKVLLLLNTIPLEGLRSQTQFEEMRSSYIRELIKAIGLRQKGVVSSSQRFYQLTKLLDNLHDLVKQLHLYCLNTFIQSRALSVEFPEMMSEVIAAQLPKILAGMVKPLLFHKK
Summary of the method: (§1)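 Fluorescence polarization competition between test compound and a fluorescently labeled ligand for full-length receptor or its ligand binding domain. IC50 from a four-parameter logistic fit of the polarization signal, converted to Ki with Cheng–Prusoff […]. Means of duplicate experiments.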

Androgen receptor = target: T2, Androgen receptor (Homo sapiens, UniProt P10275); assay: Binding affinity to androgen receptor (unknown origin) by fluorescence polarization assay; summary of the method: as §1
T2 sequence (P10275 whole entry): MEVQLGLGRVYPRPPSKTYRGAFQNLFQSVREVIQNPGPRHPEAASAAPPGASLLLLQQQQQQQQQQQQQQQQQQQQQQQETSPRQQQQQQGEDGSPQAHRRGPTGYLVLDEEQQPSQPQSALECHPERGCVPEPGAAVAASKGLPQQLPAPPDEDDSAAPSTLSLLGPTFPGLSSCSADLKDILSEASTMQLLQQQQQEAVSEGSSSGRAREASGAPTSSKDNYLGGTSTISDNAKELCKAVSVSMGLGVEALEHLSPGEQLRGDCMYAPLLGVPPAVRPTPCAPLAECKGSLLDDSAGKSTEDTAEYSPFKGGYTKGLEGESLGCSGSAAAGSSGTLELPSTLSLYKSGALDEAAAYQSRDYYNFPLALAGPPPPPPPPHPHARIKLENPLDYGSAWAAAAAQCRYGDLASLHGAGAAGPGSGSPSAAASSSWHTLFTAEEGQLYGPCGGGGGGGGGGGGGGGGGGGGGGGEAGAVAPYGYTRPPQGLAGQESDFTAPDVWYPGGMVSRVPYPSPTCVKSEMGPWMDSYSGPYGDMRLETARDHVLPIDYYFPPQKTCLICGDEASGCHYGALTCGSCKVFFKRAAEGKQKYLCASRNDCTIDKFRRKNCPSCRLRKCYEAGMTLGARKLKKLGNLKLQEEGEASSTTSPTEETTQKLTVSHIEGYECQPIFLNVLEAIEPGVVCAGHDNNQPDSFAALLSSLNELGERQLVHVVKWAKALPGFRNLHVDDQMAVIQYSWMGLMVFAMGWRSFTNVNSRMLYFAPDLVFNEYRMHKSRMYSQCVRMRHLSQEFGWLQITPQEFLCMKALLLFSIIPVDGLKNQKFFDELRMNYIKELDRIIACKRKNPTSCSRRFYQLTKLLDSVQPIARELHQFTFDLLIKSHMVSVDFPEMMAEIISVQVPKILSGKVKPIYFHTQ

[1] = target: T3, Glucocorticoid receptor (Homo sapiens) (UniProt P04150); assay: Transactivation of glucocorticoid receptor ligand binding domain (unknown origin) transfected in human HeLa cells assessed as activation of NP-1 by GAL4 luciferase reporter gene assay relative to dexamethasone; type: cell-based
T3 sequence (whole entry): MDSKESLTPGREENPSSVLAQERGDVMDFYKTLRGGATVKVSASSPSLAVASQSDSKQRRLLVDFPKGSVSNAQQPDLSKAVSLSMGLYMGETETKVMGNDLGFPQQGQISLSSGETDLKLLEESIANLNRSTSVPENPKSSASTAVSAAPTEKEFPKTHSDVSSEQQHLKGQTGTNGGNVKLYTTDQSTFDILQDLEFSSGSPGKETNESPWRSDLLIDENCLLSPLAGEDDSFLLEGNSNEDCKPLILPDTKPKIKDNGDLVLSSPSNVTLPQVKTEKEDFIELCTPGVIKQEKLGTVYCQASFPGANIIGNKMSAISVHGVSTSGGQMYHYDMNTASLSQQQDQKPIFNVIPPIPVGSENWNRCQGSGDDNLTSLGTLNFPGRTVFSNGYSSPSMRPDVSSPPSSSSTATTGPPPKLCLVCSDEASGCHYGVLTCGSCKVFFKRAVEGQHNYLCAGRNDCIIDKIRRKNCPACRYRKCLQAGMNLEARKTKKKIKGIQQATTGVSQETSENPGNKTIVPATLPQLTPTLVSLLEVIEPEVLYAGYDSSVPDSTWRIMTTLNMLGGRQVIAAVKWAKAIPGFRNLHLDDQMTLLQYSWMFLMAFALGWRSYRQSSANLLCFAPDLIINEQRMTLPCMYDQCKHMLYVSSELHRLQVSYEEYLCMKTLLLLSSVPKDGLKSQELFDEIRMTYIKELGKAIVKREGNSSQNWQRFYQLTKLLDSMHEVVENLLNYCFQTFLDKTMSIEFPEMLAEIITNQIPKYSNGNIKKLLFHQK
Summary of the method: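 HeLa line (NP-1) stably transfected with a GR ligand binding domain chimera in a GAL4 luciferase reporter system, run in agonist mode. Direct GR-LBD activation read as increased luciferase activity. Means of two or more experiments in triplicate.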

Glucocorticoid receptor [2] = target: T4, Glucocorticoid receptor (Homo sapiens, UniProt P04150); assay: Transactivation of glucocorticoid receptor ligand binding domain (unknown origin) transfected in human HeLa cells assessed as activation of NP-1 by GAL4 luciferase reporter gene assay; type: cell-based
T4 sequence (P04150 whole entry): T3 sequence (whole entry)

Glucocorticoid receptor [3] = target: T4, Glucocorticoid receptor; assay: Binding affinity to glucocorticoid receptor (unknown origin) by fluorescence polarization assay

**Q.** For `CC(C)(C(=O)Nc1nncs1)[C@@H](c1ccccc1)c1ccc2c(cnn2-c2ccc(F)cc2)c1`, which Ratio Ki (Homo sapiens) is on record?
**A.** > 1000

**Q.** What about the Ki (Progesterone receptor) of the same molecule?
**A.** 107 nM

**Q.** What about the Ki (Androgen receptor) of the same molecule?
**A.** > 25000 nM

**Q.** And the Efficacy [1]?
**A.** 106%

**Q.** What about the EC50 (Glucocorticoid receptor [2]) of the same molecule?
**A.** 5.8 nM

**Q.** And the Ki (Glucocorticoid receptor [3])?
**A.** 5.1 nM

**Q.** With `CC(C)(C(=O)Nc1nncs1)[C@H](c1ccccc1)c1ccc2c(cnn2-c2ccc(F)cc2)c1` as the molecule, how does the Ratio Ki (Homo sapiens) read?
**A.** > 1000

**Q.** What about the Ki (Progesterone receptor) of the same molecule?
**A.** 56 nM

**Q.** And the Ki (Androgen receptor)?
**A.** > 25000 nM

**Q.** And the Ki (Glucocorticoid receptor [3])?
**A.** 6.7 nM
